Key:
A549 = test: Cytotoxicity against human A549 cells after 48 hrs by SRB assay; type: functional, cell-based; conditions: Homo sapiens, A549, 48 h
Summary of the method: (§1)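 Cells grown in RPMI 1640 with 10% FBS and penicillin/streptomycin at 37 °C and 5% CO₂, trypsinized, then seeded at 5 × 10³/well. After 18 h drug-free attachment, samples in DMSO/EtOH/PBS (0.5:0.5:99) were added for 48 h continuous exposure. Cells were fixed with cold TCA (1 h, 4 °C) and stained with SRB (10 min). Tris-solubilized stain read at 490 nm. Triplicate wells, mean ± SD; GI₅₀ derived.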

[1] = Cytotoxicity against human HeLa-APL cells after 48 hrs by SRB assay; type: functional; summary of the method: as §1
HT-29 = test: Cytotoxicity against human HT29 cells after 48 hrs by SRB assay; type: functional, cell-based; conditions: Homo sapiens, HT-29, 48 h; for CC50: read-out: LC50 (the source's name); summary of the method: as §1
PANC-1 = test: Cytotoxicity against human PANC1 cells after 48 hrs by SRB assay; type: functional; conditions: PANC-1, 48 h; for CC50: read-out: LC50 (the source's name); summary of the method: as §1
SK-MEL-28 = test: Cytotoxicity against human SK-MEL-28 cells after 48 hrs by SRB assay; type: functional, cell-based; conditions: Homo sapiens, SK-MEL-28, 48 h; for CC50: read-out: LC50 (the source's name); summary of the method: as §1
K562 = test: Cytotoxicity against human K562 cells after 48 hrs by SRB assay; type: functional; conditions: K562, 48 h; for CC50: read-out: LC50 (the source's name); summary of the method: as §1
DU-145 = test: Cytotoxicity against human DU145 cells after 48 hrs by SRB assay; type: functional, cell-based; conditions: Homo sapiens, DU-145, 48 h; for CC50: read-out: LC50 (the source's name); summary of the method: as §1
LoVo = test: Cytotoxicity against human LoVo cells after 48 hrs by SRB assay; type: functional; conditions: for CC50: read-out: LC50 (the source's name)
[2] = Cytotoxicity against human IGROV-ET cells after 48 hrs by SRB assay; type: functional; conditions: for CC50: read-out: LC50 (the source's name); summary of the method: as §1
SK-BR-3 = test: Cytotoxicity against human SKBR3 cells after 48 hrs by SRB assay; type: functional; conditions: SK-BR-3, 48 h; for GI50: read-out: GI50; for CC50: read-out: LC50 (the source's name); summary of the method: as §1
LNCaP = test: Cytotoxicity against human LNcaP cells after 48 hrs by SRB assay; type: functional; conditions: for CC50: read-out: LC50 (the source's name); summary of the method: as §1
HeLa = test: Cytotoxicity against human HeLa cells after 48 hrs by SRB assay; type: functional; conditions: for CC50: read-out: LC50 (the source's name); summary of the method: as §1
[3] = Cytotoxicity against human IGROV cells after 48 hrs by SRB assay; type: functional; conditions: for CC50: read-out: LC50 (the source's name); summary of the method: as §1

Row | Compound | LC50 (A549) [µM] | GI50 (A549; read-out: GI50) [µM] | GI50 [1] [µM] | LC50 (concentration giving 50% net cell kill) [1] [µM] | TGI [1] [µM] | CC50 (HT-29) [µM] | CC50 (PANC-1) [µM] | GI50 (SK-MEL-28; read-out: GI50) [µM] | CC50 (SK-MEL-28) [µM] | CC50 (K562) [µM] | GI50 (DU-145; read-out: GI50) [µM] | CC50 (DU-145) [µM] | GI50 (LoVo) [µM] | TGI (LoVo) [µM] | CC50 (LoVo) [µM] | GI50 ([2]; read-out: GI50) [µM] | CC50 [2] [µM] | TGI (SK-BR-3) [µM] | GI50 (SK-BR-3) [µM] | CC50 (SK-BR-3) [µM] | further results
1 | C/C=C1\NC(=O)[C@H](Cc2ccccc2)NC(=O)[C@@H](C(C)C)NC(=O)[C@@H]([C@H](C)CC)NC(=O)[C@H](NC(=O)[C@H](NC(=O)[C@H](CCCN)NC(=O)[C@H]2CCCN2C(=O)[C@H](NC(=O)[C@H](Cc2ccccc2)NC(=O)[C@@H](NC(=O)[C@H](NC(=O)CCCC(C)C)C(C)C)[C@@H](C)O)C(C)C)[C@H](C)CC)[C@H](C)OC(=O)[C@H](C(C)C)NC1=O | 0.96 | 0.722 | 0.816 | 0.768 | 0.795 | 0.0695 | 2.45 | 0.73 | 0.76 | 1.38 | 0.612 | 0.785 | 0.29 | 0.31 | 0.333 | 0.194 | 0.262 | 0.323 | 0.325 | 0.26 | GI50 (A549): 0.875 µM; GI50 (PANC-1): 2.54 µM; TGI (PANC-1): 3.53 µM; GI50 (SK-MEL-28): 0.739 µM; GI50 (K562): 1.74 µM; TGI (K562): 1.56 µM; GI50 (DU-145): 0.752 µM; GI50 [2]: 0.184 µM; GI50 (LNCaP): 0.857 µM; TGI (LNCaP): 0.941 µM; CC50 (LNCaP): 1.03 µM; GI50 (HeLa): 0.432 µM; TGI (HeLa): 0.542 µM; CC50 (HeLa): 0.607 µM; GI50 [3]: 0.25 µM; GI50 ([3]; read-out: GI50): 0.337 µM; CC50 [3]: 0.343 µM
2 | C/C=C1\NC(=O)[C@H](Cc2ccccc2)NC(=O)[C@@H](C(C)C)NC(=O)[C@@H]([C@H](C)CC)NC(=O)[C@H](NC(=O)[C@H](NC(=O)[C@H](CCCN)NC(=O)[C@H]2CCCN2C(=O)[C@H](NC(=O)[C@@H](NC(=O)[C@@H](NC(=O)[C@H](NC(=O)Cc2cc(F)cc(F)c2)C(C)C)[C@@H](C)O)C(C)C)C(C)C)[C@H](C)CC)[C@H](C)OC(=O)[C@H](C(C)C)NC1=O | 1.12 | 1.62 | 2.02 | 1.29 | 2.96 | 0.556 | 2.46 | 2.34 | 1.4 | 2.37 | 1.84 | 1.6 | 0.794 | 1.48 | 2.2 | 0.889 | 0.52 | 1.71 | 1.27 | 1.49 | TGI (A549): 1.35 µM; TGI (SK-MEL-28): 2.93 µM; TGI (DU-145): 3.69 µM; GI50 [2]: 0.679 µM; GI50 (LNCaP): 1.65 µM; TGI (LNCaP): 3.14 µM; CC50 (LNCaP): 1.49 µM; GI50 (HeLa): 1.41 µM; TGI (HeLa): 1.35 µM; CC50 (HeLa): 1.01 µM; GI50 [3]: 0.692 µM; GI50 ([3]; read-out: GI50): 1.37 µM; CC50 [3]: 0.426 µM
3 | C/C=C1\NC(=O)[C@H](Cc2ccccc2)NC(=O)[C@@H](C(C)C)NC(=O)[C@@H]([C@H](C)CC)NC(=O)[C@H](NC(=O)[C@H](NC(=O)[C@H](CCCN)NC(=O)[C@H]2CCCN2C(=O)[C@H](NC(=O)[C@H](CC(C)C)NC(=O)[C@@H](NC(=O)[C@H](NC(=O)CCCC(C)C)C(C)C)[C@@H](C)O)C(C)C)[C@H](C)CC)[C@H](C)OC(=O)[C@H](C(C)C)NC1=O | 1.11 | 1.28 | 0.939 | 0.807 | 0.871 | 0.479 | 2.51 | 0.964 | 8.75 | 2.3 | 0.941 | 0.863 | 0.312 | 0.324 | 0.337 | 0.35 | 0.383 | 0.482 | 0.445 | 0.689 | TGI (A549): 1.19 µM; GI50 (HT-29): 0.612 µM; TGI (HT-29): 0.679 µM; GI50 (PANC-1): 3.29 µM; TGI (PANC-1): 4.87 µM; TGI (SK-MEL-28): 9.12 µM; GI50 (K562): 2.1 µM; TGI (K562): 2.21 µM; GI50 (DU-145): 0.903 µM; TGI [2]: 0.38 µM; GI50 (LNCaP): 1.03 µM; TGI (LNCaP): 1.12 µM; CC50 (LNCaP): 1.23 µM; GI50 (HeLa): 1.02 µM; TGI (HeLa): 0.887 µM; CC50 (HeLa): 0.765 µM; TGI [3]: 4.02 µM; GI50 ([3]; read-out: GI50): 0.464 µM; CC50 [3]: 0.375 µM
4 | C/C=C1\NC(=O)[C@H](Cc2ccccc2)NC(=O)[C@@H](C(C)C)NC(=O)[C@@H]([C@H](C)CC)NC(=O)[C@H](NC(=O)[C@H](NC(=O)[C@H](CCCN)NC(=O)[C@H]2CCCN2C(=O)[C@H](NC(=O)[C@@H](NC(=O)[C@@H](NC(=O)[C@H](NC(=O)c2ccc(C(F)(F)F)cc2)C(C)C)[C@@H](C)O)C(C)C)C(C)C)[C@H](C)CC)[C@H](C)OC(=O)[C@H](C(C)C)NC1=O | 0.473 | 0.202 | 0.519 | 0.717 | 0.665 | 0.0765 | 2.43 | 0.839 | 0.809 | 2.34 | 0.31 | 0.8 | 0.253 | 0.268 | 0.286 | 0.14 | 0.294 | 0.289 | 0.303 | 0.223 | GI50 (A549): 0.254 µM; GI50 (PANC-1): 1.84 µM; TGI (PANC-1): 2.26 µM; GI50 (SK-MEL-28): 0.823 µM; GI50 (DU-145): 0.685 µM; GI50 [2]: 0.223 µM; GI50 (LNCaP): 0.341 µM; TGI (LNCaP): 0.621 µM; CC50 (LNCaP): 0.799 µM; GI50 (HeLa): 0.348 µM; TGI (HeLa): 0.526 µM; CC50 (HeLa): 0.601 µM; GI50 [3]: 0.236 µM; GI50 ([3]; read-out: GI50): 0.247 µM; CC50 [3]: 0.321 µM
5 | C/C=C1\NC(=O)[C@H](Cc2ccccc2)NC(=O)[C@@H](C(C)C)NC(=O)[C@@H]([C@H](C)CC)NC(=O)[C@H](NC(=O)[C@H](NC(=O)[C@H](CCCC[N+](C)(C)C)NC(=O)[C@H]2CCCN2C(=O)[C@H](NC(=O)[C@@H](NC(=O)[C@@H](NC(=O)[C@H](NC(=O)CC[C@@H](C)CC)C(C)C)[C@@H](C)O)C(C)C)C(C)C)[C@H](C)CC)[C@H](C)OC(=O)[C@H](C(C)C)NC1=O | 1.12 | 1.39 | 1.11 | 0.859 | 0.979 | 0.476 | 2.44 | 1.11 | 0.863 | 2.34 | 1.02 | 0.88 | 0.361 | 0.353 | 0.347 | 0.639 | 0.446 | 0.363 | 0.372 | 0.369 | TGI (A549): 1.24 µM; GI50 (HT-29): 0.786 µM; TGI (HT-29): 0.754 µM; GI50 (PANC-1): 4.16 µM; TGI (PANC-1): 4.73 µM; GI50 (SK-MEL-28): 0.979 µM; GI50 (K562): 1.84 µM; TGI (K562): 3.31 µM; GI50 (DU-145): 0.948 µM; GI50 [2]: 0.532 µM; GI50 (LNCaP): 1.06 µM; TGI (LNCaP): 1.06 µM; CC50 (LNCaP): 1.06 µM; GI50 (HeLa): 0.943 µM; TGI (HeLa): 0.809 µM; CC50 (HeLa): 0.689 µM; GI50 [3]: 0.47 µM; GI50 ([3]; read-out: GI50): 0.612 µM; CC50 [3]: 0.391 µM

Reference: ChEMBL document CHEMBL1156597, “Structure-activity relationship of kahalalide F synthetic analogues” (J Med Chem, 2008)
